Measurements reported in ChEMBL document CHEMBL4346747, “Alkynamide phthalazinones as a new class of TbrPDEB1 inhibitors” (Bioorg Med Chem, 2019).

Experiments:
Trypanosoma brucei [1] = assay: Antitrypanosomal activity against suramin sensitive Trypanosoma brucei Squib427 trypomastigotes assessed as reduction in parasitic cell viability measured after 72 hrs by resazurin dye based fluorimetric analysis; format: functional, organism-based; conditions: Squib427, 72 h
Outline: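 Suramin-sensitive Squib-427 trypomastigotes cultured in HMI-9 with 10% heat-inactivated FCS at 37 °C, 5% CO2. About 1.5 × 10^4 parasites per well, five concentrations (64, 16, 4, 1, 0.25 μM), DMSO ≤0.5%, 72 h at 37 °C. Resazurin added, fluorescence read 24 h later (ex 550/em 590 nm) as % viability reduction vs control. Suramin reference; duplicate experiments, mean ± S.E.M.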

[2] = Cytotoxicity against human MRC5 SV2 cells assessed as reduction in cell viability measured after 72 hrs by resazurin dye based fluorimetric analysis
[3] = target: T1, Class 1 phosphodiesterase PDEB1 (Trypanosoma brucei, UniProt Q8WQX9); assay: Inhibition of Trypanosoma brucei PDEB1 catalytic domain (565 to 918 residues) expressed in Escherichia coli BL21 incubated for 20 mins using cAMP as substrate by PDELight HTS cAMP phosphodiesterase Kit based luminometry
T1 sequence (Q8WQX9 whole entry): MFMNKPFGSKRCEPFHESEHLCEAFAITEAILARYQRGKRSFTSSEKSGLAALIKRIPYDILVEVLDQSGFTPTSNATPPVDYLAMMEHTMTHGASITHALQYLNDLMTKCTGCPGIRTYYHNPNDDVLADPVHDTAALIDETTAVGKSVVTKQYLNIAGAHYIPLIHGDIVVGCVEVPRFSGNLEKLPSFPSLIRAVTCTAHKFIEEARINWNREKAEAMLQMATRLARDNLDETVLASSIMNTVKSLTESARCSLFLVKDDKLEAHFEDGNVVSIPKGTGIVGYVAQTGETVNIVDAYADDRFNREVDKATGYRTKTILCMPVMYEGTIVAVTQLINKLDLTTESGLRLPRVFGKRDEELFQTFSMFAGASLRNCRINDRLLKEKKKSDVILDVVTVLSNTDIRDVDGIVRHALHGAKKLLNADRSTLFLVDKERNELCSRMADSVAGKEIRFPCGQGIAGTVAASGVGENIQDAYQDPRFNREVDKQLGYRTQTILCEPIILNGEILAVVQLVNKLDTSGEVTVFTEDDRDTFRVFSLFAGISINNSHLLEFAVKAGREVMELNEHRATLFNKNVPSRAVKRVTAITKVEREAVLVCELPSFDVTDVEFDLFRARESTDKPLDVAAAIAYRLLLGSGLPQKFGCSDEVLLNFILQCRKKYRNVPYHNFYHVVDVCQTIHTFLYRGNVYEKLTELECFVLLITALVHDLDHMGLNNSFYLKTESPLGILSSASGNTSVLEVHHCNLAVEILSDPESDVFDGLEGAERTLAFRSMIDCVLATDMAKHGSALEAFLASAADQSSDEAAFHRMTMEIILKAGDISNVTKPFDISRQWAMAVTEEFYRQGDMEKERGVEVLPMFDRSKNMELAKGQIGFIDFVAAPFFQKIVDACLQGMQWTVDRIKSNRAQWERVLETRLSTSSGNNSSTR

[4] = Cytotoxicity against human MRC5 SV2 cells assessed as reduction in cell viability at 64 uM measured after 72 hrs by resazurin dye based fluorimetric analysis
[5] = target: 3',5'-cyclic-AMP phosphodiesterase 4B (Homo sapiens, UniProt Q07343); assay: Inhibition of human PDE4B catalytic domain incubated for 20 mins using cAMP as substrate by PDELight HTS cAMP phosphodiesterase Kit based luminometry
Trypanosoma brucei [6] = assay: Antitrypanosomal activity against bloodstream of Trypanosoma brucei trypanosomes assessed as increase in intracellular cAMP level at 3.2 uM measured per 5x10^6 cells after 4 hrs by direct cAMP enzyme immunoassay kit based ELISA (reference value: 6.66 pmol); format: functional
Trypanosoma brucei [7] = assay: Antitrypanosomal activity against bloodstream of Trypanosoma brucei trypanosomes assessed as increase in intracellular cAMP level at 8 uM measured per 5x10^6 cells after 4 hrs by direct cAMP enzyme immunoassay kit based ELISA (reference value: 6.66 pmol); format: functional

Chain of 3',5'-cyclic-AMP phosphodiesterase 4B (Q07343 whole entry, the tested form may be a part): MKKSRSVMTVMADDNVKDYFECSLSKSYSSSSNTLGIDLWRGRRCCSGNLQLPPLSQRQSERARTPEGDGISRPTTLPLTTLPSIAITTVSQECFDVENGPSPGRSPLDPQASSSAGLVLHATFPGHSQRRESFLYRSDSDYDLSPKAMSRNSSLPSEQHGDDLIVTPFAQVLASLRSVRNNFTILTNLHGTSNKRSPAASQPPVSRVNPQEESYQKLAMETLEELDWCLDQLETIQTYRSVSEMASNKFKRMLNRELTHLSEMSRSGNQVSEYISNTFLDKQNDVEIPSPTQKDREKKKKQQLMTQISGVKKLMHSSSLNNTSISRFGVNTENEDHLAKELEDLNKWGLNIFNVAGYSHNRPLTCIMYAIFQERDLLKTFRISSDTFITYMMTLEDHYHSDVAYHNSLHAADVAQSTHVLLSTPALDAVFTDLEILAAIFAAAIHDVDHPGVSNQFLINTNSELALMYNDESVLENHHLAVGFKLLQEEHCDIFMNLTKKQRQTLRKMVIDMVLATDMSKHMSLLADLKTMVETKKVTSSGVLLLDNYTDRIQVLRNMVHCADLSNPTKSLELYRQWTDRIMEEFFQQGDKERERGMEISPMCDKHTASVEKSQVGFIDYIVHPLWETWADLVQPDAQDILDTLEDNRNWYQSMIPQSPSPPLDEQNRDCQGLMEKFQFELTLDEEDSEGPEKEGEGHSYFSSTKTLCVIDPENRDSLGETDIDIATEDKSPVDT

Q: For `COc1ccc(C2=NN(C(C)C)C(=O)[C@@H]3CC=CC[C@H]23)cc1-c1ccc(C(=O)NCC(N)=O)cc1`, which IC50 (Trypanosoma brucei [1]; read-out: pIC50 (converted)) is on record?
A: Its IC50 is 6310 nM.

Q: And the CC50 at 72 h [2]?
A: The CC50 at 72 h was 31600 nM.

Q: Which results are given for `COc1ccc(C2=NN(C3CCCCCC3)C(=O)[C@@H]3CC=CC[C@H]23)cc1-c1ccc(C(=O)NCC(N)=O)cc1`?
A: IC50 (Trypanosoma brucei [1]; read-out: pIC50 (converted)): 5010 nM; CC50 at 72 h [2]: 39800 nM

Q: For `COc1ccc(C2=NN(C3CCCCCC3)C(=O)[C@@H]3CC=CC[C@H]23)cc1-c1ccc2c(c1)CNC2=O`, which Ki [3] is on record?
A: The Ki was 1580 nM.

Q: With `COc1ccc(C2=NN(C(C)C)C(=O)[C@@H]3CC=CC[C@H]23)cc1N1CC(C(N)=O)C1` as the compound, how does the Ki [3] read?
A: Its Ki is over 10000 nM.

Q: Which Ki [3] does the source give for `COc1ccc(C2=NN(C3CCCCCC3)C(=O)[C@@H]3CC=CC[C@H]23)cc1-c1ccc(C(=O)NCC(N)=O)c(F)c1` here?
A: The Ki was 794 nM.

Q: Which Ki [3] does the source give for `COCCN1Cc2cc(-c3cc(C4=NN(C5CCCCCC5)C(=O)[C@@H]5CC=CC[C@H]45)ccc3OC)ccc2C1=O` (relative stereo) here?
A: Its Ki is 1260 nM.

Q: With `COc1ccc(C2=NN(C3CCCCCC3)C(=O)[C@@H]3CC=CC[C@H]23)cc1C#Cc1cnco1` (relative stereo) as the compound, how does the Ki [3] read?
A: Its Ki is over 10000 nM.

Q: For `C#Cc1cc(C2=NN(C3CCCCCC3)C(=O)[C@@H]3CC=CC[C@H]23)ccc1OC` (relative stereo), which Ki [3] is on record?
A: The Ki was 3980 nM.

Q: With `CCCCNC(=O)c1ccc(-c2cc(C3=NN(C(C)C)C(=O)[C@@H]4CC=CC[C@H]34)ccc2OC)s1` (relative stereo) as the compound, how does the Ki [3] read?
A: The Ki was over 10000 nM.

Q: Which Ki [3] does the source give for `COc1ccc(C2=NN(C(C)C)C(=O)[C@@H]3CC=CC[C@H]23)cc1-c1ccc(C(=O)NCc2ccco2)s1` (relative stereo) here?
A: The Ki was over 10000 nM.

Q: For `COc1ccc(C2=NN(C3CCCCCC3)C(=O)[C@@H]3CC=CC[C@H]23)cc1C#CC(=O)NCc1ccco1` (relative stereo), which IC50 (Trypanosoma brucei [1]; read-out: IC50) is on record?
A: Its IC50 is 600 nM.

Q: And the IC50 (Trypanosoma brucei [1]; read-out: pIC50 (converted))?
A: The IC50 was 631 nM.

Q: What about the Ki [3] of the same compound?
A: Its Ki is 501 nM.

Q: And the Activity [4]?
A: Its Activity is “Non-Toxic”.

Q: And the Ki [5]?
A: Its Ki is 398 nM.

Q: And the CC50 at 72 h [2]?
A: Its CC50 at 72 h is 50100 nM.

Q: Which Activity (Trypanosoma brucei [6]) does the source give for `COc1ccc(C2=NN(C3CCCCCC3)C(=O)[C@@H]3CC=CC[C@H]23)cc1C#CC(N)=O` (relative stereo) here?
A: The Activity was 19.8 pmol.

Q: And the IC50 (Trypanosoma brucei [1]; read-out: pIC50 (converted))?
A: Its IC50 is 1000 nM.

Q: And the Activity (Trypanosoma brucei [7])?
A: Its Activity is 311 pmol.

Q: What about the CC50 at 72 h [2] of the same compound?
A: Its CC50 at 72 h is 10000 nM.

Q: With `COc1ccc(C2=NN(C3CCCCCC3)C(=O)[C@@H]3CC=CC[C@H]23)cc1C#CC(=O)N1CCOCC1` (relative stereo) as the compound, how does the Ki [3] read?
A: The Ki was 1000 nM.

Q: For `COc1ccc(C2=NN(C3CCCCCC3)C(=O)[C@@H]3CC=CC[C@H]23)cc1-c1ccc(C(=O)NCC(N)=O)cc1C` (relative stereo), which Ki [3] is on record?
A: The Ki was over 10000 nM.

Q: For `COc1ccc(C2=NN(C3CCCCCC3)C(=O)[C@@H]3CC=CC[C@H]23)cc1C#CC(=O)NCC(N)=O` (relative stereo), which IC50 (Trypanosoma brucei [1]; read-out: pIC50 (converted)) is on record?
A: Its IC50 is 3980 nM.

Q: What about the Ki [3] of the same compound?
A: The Ki was 631 nM.

Q: And the CC50 at 72 h [2]?
A: Its CC50 at 72 h is 3980 nM.

Q: With `COc1ccc(C2=NN(C(C)C)C(=O)[C@@H]3CC=CC[C@H]23)cc1-c1ccc(C(N)=O)s1` (relative stereo) as the compound, how does the Ki [3] read?
A: The Ki was 10000 nM.

Q: For `CCCCNC(=O)C#Cc1cc(C2=NN(C3CCCCCC3)C(=O)[C@@H]3CC=CC[C@H]23)ccc1OC` (relative stereo), which IC50 (Trypanosoma brucei [1]; read-out: IC50) is on record?
A: Its IC50 is 600 nM.

Q: And the IC50 (Trypanosoma brucei [1]; read-out: pIC50 (converted))?
A: Its IC50 is 631 nM.

Q: What about the Ki [3] of the same compound?
A: The Ki was 398 nM.

Q: And the Activity [4]?
A: Its Activity is “Non-Toxic”.

Q: And the Ki [5]?
A: Its Ki is 631 nM.

Q: What about the CC50 at 72 h [2] of the same compound?
A: The CC50 at 72 h was over 63100 nM.

Q: What does the source list for `COCCNC(=O)C#Cc1cc(C2=NN(C3CCCCCC3)C(=O)[C@@H]3CC=CC[C@H]23)ccc1OC` (relative stereo)?
A: IC50 (Trypanosoma brucei [1]; read-out: pIC50 (converted)): > 63100 nM; Ki [3]: 794 nM; Ki [5]: 1580 nM; CC50 at 72 h [2]: > 63100 nM

Q: With `COCCNC(=O)c1ccc(-c2cc(C3=NN(C(C)C)C(=O)[C@@H]4CC=CC[C@H]34)ccc2OC)s1` (relative stereo) as the compound, how does the Ki [3] read?
A: Its Ki is over 10000 nM.

Q: With `CCCCNC(=O)C1CN(c2cc(C3=NN(C(C)C)C(=O)[C@@H]4CC=CC[C@H]34)ccc2OC)C1` (relative stereo) as the compound, how does the Ki [3] read?
A: Its Ki is over 10000 nM.

Q: With `COc1ccc(C2=NN(C(C)C)C(=O)[C@@H]3CC=CC[C@H]23)cc1-c1ccc(C(=O)NCC(N)=O)s1` (relative stereo) as the compound, how does the Ki [3] read?
A: The Ki was over 10000 nM.

Q: Which Ki [3] does the source give for `COc1cc(-c2cc(C3=NN(C4CCCCCC4)C(=O)[C@@H]4CC=CC[C@H]34)ccc2OC)ccc1C(=O)NCC(N)=O` (relative stereo) here?
A: Its Ki is 6310 nM.

Q: With `COc1ccc(C2=NN(C(C)C)C(=O)[C@@H]3CC=CC[C@H]23)cc1N1CC(C(=O)NCC(N)=O)C1` (relative stereo) as the compound, how does the Ki [3] read?
A: Its Ki is over 10000 nM.

Q: For `COc1ccc(C2=NN(C3CCCCCC3)C(=O)[C@@H]3CC=CC[C@H]23)cc1-c1ccc2c(c1)CN(CC(N)=O)C2=O` (relative stereo), which Ki [3] is on record?
A: Its Ki is 1260 nM.

Q: With `COc1ccc(C2=NN(C3CCCCCC3)C(=O)[C@@H]3CC=CC[C@H]23)cc1-c1ccc(C(=O)NCC(N)=O)cc1F` (relative stereo) as the compound, how does the Ki [3] read?
A: Its Ki is 2000 nM.

Q: Which Ki [3] does the source give for `COc1cc(C(=O)NCC(N)=O)ccc1-c1cc(C2=NN(C3CCCCCC3)C(=O)[C@@H]3CC=CC[C@H]23)ccc1OC` (relative stereo) here?
A: The Ki was 7940 nM.

Q: For `COc1ccc(C2=NN(C(C)C)C(=O)[C@@H]3CC=CC[C@H]23)cc1N1CC(C(=O)NCc2ccco2)C1` (relative stereo), which Ki [3] is on record?
A: Its Ki is over 10000 nM.

Q: For `COc1ccc(C2=NN(C3CCCCCC3)C(=O)[C@@H]3CC=CC[C@H]23)cc1-c1ccc(C(=O)NCC(N)=O)c(C)c1` (relative stereo), which Ki [3] is on record?
A: Its Ki is 2000 nM.
